This is an account of results in ChEMBL document CHEMBL5376013, “Design, synthesis and biological evaluation of novel morpholinopyrimidine-5-carbonitrile derivatives as dual PI3K/mTOR inhibitors” (RSC Med Chem, 2024).

Structures are written as SMILES.

Format in all cases: functional
Settings in all cases: read-out: GI

In one assay the test system is NCI/ADR-RES. Nature of the assay: Antitumor activity against human NCI-ADR-RES cells assessed as growth inhibition at 10 uM relative to control. An outline of the steps:
(§1)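 After drug addition, plates were incubated 48 h at 37 °C under 5% CO2. Adherent cells were fixed with cold TCA (10% final, 60 min, 4 °C) and suspension cells with 16% final TCA. Staining used 0.4% SRB in 1% acetic acid, solubilized in 10 mM trizma, read at A515. Percent growth was calculated from time-zero, control and treated absorbances.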

Another assay relates to A549. Nature of the assay: Antitumor activity against human A549 cells assessed as growth inhibition at 10 uM relative to control. An outline of the steps: as §1
In another assay the test system is SNB-19. In words: Antitumor activity against human SNB-19 cells assessed as growth inhibition at 10 uM relative to control. An outline of the steps:
(§2)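 Drug exposure 48 h at 37 °C, 5% CO2. Adherent cells fixed with cold TCA (10% final), suspension cells with TCA (16% final). Stained with 0.4% SRB in 1% acetic acid, dissolved in 10 mM Tris, A515. Growth relative to time-zero and untreated control.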

The subject of a further assay is OVCAR-5. In words: Antitumor activity against human OVCAR-5 cells assessed as growth inhibition at 10 uM relative to control. An outline of the steps: as §1
A further assay deals with MCF7. Nature of the assay: Antitumor activity against human MCF7 cells assessed as growth inhibition at 10 uM relative to control. An outline of the steps:
as §1

The next assay relates to RPMI-8226. In words: Antitumor activity against human RPMI-8226 cells assessed as growth inhibition at 10 uM relative to control. In short, it runs like this: as §1
A further assay has as its system HCC 2998. In words: Antitumor activity against human HCC 2998 cells assessed as growth inhibition at 10 uM relative to control. An outline of the steps:
as §1

Another assay relates to Hs-578T. In words: Antitumor activity against human Hs-578T cells assessed as growth inhibition at 10 uM relative to control. In short, it runs like this:
as §1

The subject of another assay is NCI-H23. In words: Antitumor activity against human NCI-H23 cells assessed as growth inhibition at 10 uM relative to control. In short, it runs like this: as §1
The next assay relates to K562. Nature of the assay: Antitumor activity against human K562 cells assessed as growth inhibition at 10 uM relative to control. An outline of the steps: as §1
For another assay, the system named is CCRF-CEM. In words: Antitumor activity against human CCRF-CEM cells assessed as growth inhibition at 10 uM relative to control. In short, it runs like this:
as §1

The test system of the next assay is SR. Nature of the assay: Antitumor activity against human SR cells assessed as growth inhibition at 10 uM relative to control. An outline of the steps: as §2
The next assay deals with TK-10. Nature of the assay: Antitumor activity against human TK-10 cells assessed as growth inhibition at 10 uM relative to control. In short, it runs like this: as §2
In another assay the test system is Malme-3M. In words: Antitumor activity against human Malme-3M cells assessed as growth inhibition at 10 uM relative to control. In short, it runs like this: as §1

Take `Cc1cc(C)n(-c2nc(-c3ccc(Cl)cc3)c(C#N)c(N3CCOCC3)n2)n1`: the inhibition of growth at 10 µM is 10.6% with NCI/ADR-RES; under 1% in the assay with A549; 14.2% with SNB-19; under 1% with OVCAR-5; under 16% with MCF7; 15.4% with RPMI-8226. Moreover, the inhibition of growth at 10 µM with HCC 2998 was under 1%; in the assay on Hs-578T it was 12.3%; in the assay on NCI-H23, 16%; with K562, under 1%; with CCRF-CEM, under 1%; with SR it was under 1%. The inhibition of growth at 10 µM in the assay with TK-10 and in the assay on Malme-3M was under 1% in each case.

Take `N#Cc1c(-c2ccc(Cl)cc2)nc(NN)nc1N1CCOCC1`: the inhibition of growth at 10 µM was under 1% with NCI/ADR-RES; under 1% in the assay on A549; under 1% in the assay with SNB-19; under 1% in the assay with OVCAR-5; 1% with MCF7; under 1% in the assay with RPMI-8226. Also, the inhibition of growth at 10 µM is under 1% in the assay with HCC 2998; under 1% with Hs-578T; 11.7% in the assay with NCI-H23; under 1% in the assay with K562; under 1% with CCRF-CEM; 26.9% with SR. Besides, the inhibition of growth at 10 µM in the assay on TK-10 and with Malme-3M was under 1% throughout.

On to `N#Cc1c(-c2ccc(Cl)cc2)nc(N/N=C/c2cccc(Br)c2)nc1N1CCOCC1`, for which the inhibition of growth at 10 µM in the assay with NCI/ADR-RES was under 1%; in the assay on A549, 19.6%; with SNB-19, under 1%; in the assay with OVCAR-5 it was 17.9%; in the assay on MCF7, under 27.5%; in the assay with RPMI-8226 it was 44%. The inhibition of growth at 10 µM was under 1% in the assay with HCC 2998; 17.9% in the assay with Hs-578T; under 1% in the assay with NCI-H23; 87.4% in the assay on K562; 49.7% in the assay with CCRF-CEM; under 1% with SR. In addition, the inhibition of growth at 10 µM in the assay with TK-10 and with Malme-3M was under 1% each time.

On to `N#Cc1c(-c2ccc(Cl)cc2)nc(N/N=C2/C(=O)Nc3ccccc32)nc1N1CCOCC1`, for which the inhibition of growth at 10 µM in the assay with NCI/ADR-RES is under 1%; with A549, 12.9%; in the assay with SNB-19, under 1%; in the assay on OVCAR-5, under 1%; with MCF7, 1%; in the assay on RPMI-8226, under 1%. The inhibition of growth at 10 µM in the assay on HCC 2998 is under 1%; in the assay on Hs-578T, under 1%; in the assay with NCI-H23, under 1%; in the assay with K562, under 1%; with CCRF-CEM, under 1%; in the assay with SR, 25.7%. The inhibition of growth at 10 µM in the assay with TK-10 and with Malme-3M was under 1% throughout.

Turning to `N#Cc1c(-c2ccc(Cl)cc2)nc(N/N=C/c2ccco2)nc1N1CCOCC1`, the inhibition of growth at 10 µM is 24.2% with NCI/ADR-RES; 21.1% in the assay on A549; 20% with SNB-19; 23.1% with OVCAR-5; under 73.8% in the assay with MCF7; 33.5% with RPMI-8226. In addition, the inhibition of growth at 10 µM in the assay on HCC 2998 was 25.2%; in the assay on Hs-578T it was 31.8%; with NCI-H23, 29.2%; in the assay on K562, under 1%; with CCRF-CEM, 11.3%; in the assay with SR, under 1%. In addition, the inhibition of growth at 10 µM with TK-10 was found to be 37.6%; in the assay on Malme-3M it was 57.6%.

On to `N#Cc1c(-c2ccc(Cl)cc2)[nH]c(=S)[nH]c1=O`, for which the inhibition of growth at 10 µM is under 1% with NCI/ADR-RES; under 1% with A549; under 1% in the assay with SNB-19; 33.4% in the assay on OVCAR-5; under 1% in the assay on MCF7; under 1% in the assay on RPMI-8226. For the same compound, the inhibition of growth at 10 µM in the assay on HCC 2998, in the assay on Hs-578T, in the assay on NCI-H23, in the assay on K562, in the assay on CCRF-CEM and in the assay on SR was under 1% throughout. Further, the inhibition of growth at 10 µM in the assay on TK-10 and in the assay with Malme-3M was under 1% throughout.

Turning to `CSc1nc(-c2ccc(Cl)cc2)c(C#N)c(N2CCOCC2)n1`, the inhibition of growth at 10 µM in the assay with NCI/ADR-RES is 12%; with A549 it was 10.8%; with SNB-19, 20.1%; in the assay on OVCAR-5 it was under 1%; in the assay on MCF7, 1%; with RPMI-8226 it was 17.9%. Also, the inhibition of growth at 10 µM was under 1% with HCC 2998; under 1% in the assay with Hs-578T; 10.8% in the assay with NCI-H23; 19.9% in the assay with K562; under 1% in the assay on CCRF-CEM; 22.7% with SR. The results for the inhibition of growth at 10 µM in the assay on TK-10 and in the assay on Malme-3M were under 1% and 11%, respectively.

As for `N#Cc1c(-c2ccc(Cl)cc2)nc(N/N=C/c2cccc(F)c2)nc1N1CCOCC1`, the inhibition of growth at 10 µM with NCI/ADR-RES is under 1%; in the assay on A549, under 1%; in the assay with SNB-19, under 1%; in the assay on OVCAR-5 it was under 1%; in the assay on MCF7, under 12.4%; in the assay with RPMI-8226, 22.3%. Besides, the inhibition of growth at 10 µM is under 1% in the assay on HCC 2998; under 1% with Hs-578T; under 1% in the assay on NCI-H23; 15% with K562; 19.6% in the assay with CCRF-CEM; under 1% with SR. The inhibition of growth at 10 µM in the assay with TK-10 and in the assay with Malme-3M was under 1% each time.

Turning to `N#Cc1c(-c2ccc(Cl)cc2)nc(NN2C(=O)c3ccccc3C2=O)nc1N1CCOCC1`, the inhibition of growth at 10 µM with NCI/ADR-RES is under 1%; with A549, under 1%; with SNB-19 it was under 1%; in the assay on OVCAR-5, under 1%; with MCF7, 1%; with RPMI-8226 it was under 1%. For the same compound, the inhibition of growth at 10 µM is under 1% with HCC 2998; under 1% with Hs-578T; under 1% in the assay on NCI-H23; under 1% in the assay with K562; under 1% with CCRF-CEM; 16% in the assay with SR. Also, the inhibition of growth at 10 µM in the assay on TK-10 and in the assay with Malme-3M was under 1% each time.

Regarding `CSc1nc(Cl)c(C#N)c(-c2ccc(Cl)cc2)n1`, the inhibition of growth at 10 µM with NCI/ADR-RES was under 1%; in the assay on A549 it was under 1%; with SNB-19 it was under 1%; in the assay on OVCAR-5, under 1%; with MCF7 it was 1%; in the assay on RPMI-8226 it was under 1%. Besides, the inhibition of growth at 10 µM in the assay with HCC 2998 is under 1%; in the assay with Hs-578T, under 1%; in the assay with NCI-H23, under 1%; in the assay with K562 it was 44.5%; with CCRF-CEM it was 26.1%; in the assay on SR it was 58.5%. The inhibition of growth at 10 µM in the assay on TK-10 and with Malme-3M was under 1% each time.

Consider `CSc1nc(O)c(C#N)c(-c2ccc(Cl)cc2)n1`, for which the inhibition of growth at 10 µM in the assay with NCI/ADR-RES is under 1%; in the assay with A549, under 1%; in the assay on SNB-19 it was under 1%; with OVCAR-5, under 1%; in the assay with MCF7 it was 11%; with RPMI-8226 it was under 1%. In addition, the inhibition of growth at 10 µM in the assay on HCC 2998, in the assay on Hs-578T, in the assay with NCI-H23, with K562, in the assay with CCRF-CEM and in the assay on SR was under 1% in each case. Further, the inhibition of growth at 10 µM in the assay on TK-10 and in the assay with Malme-3M was under 1% each time.
